For series [1], the species on record is Mus musculus. The series is described as follows: Toxicity in albino mouse assessed as induction of catalepsy measured at 30 mins intervals until 240 mins. It is filed as organism-based. As to conditions: in vivo. The method in brief:
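Test drug given i.p. to albino mice (n = 6) in place of haloperidol reference (1.0 mg/kg i.p.). Bar test: time (s) holding forelimbs extended on 4 cm high, 1.0 cm diameter wooden bar, cut-off 1100 s, read at 30 min intervals to 120 min and at 240 min. Run 10.00–16.00 h, quiet room, 23–25 °C. ED50 (mg/kg, i.p.).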

In series [2] the test system is Mus musculus. The series can be described thus: Antipsychotic activity in ip dosed Swiss albino mouse assessed as inhibition of apomorphine-induced mesh climbing response administered 10 mins prior to apomorphine challenge measured at 5 mins intervals for up to 20 mins after 10 mins post dose. It is filed as functional. Put shortly:
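Groups of six mice given test compound, saline (control) or clozapine i.p.; apomorphine 2.5 mg/kg i.p. 10 min later. Mesh climbing scored (0 = no paws on cage) at 5 min intervals for 20 min from 10 min post-apomorphine, maximum total score 20. Mean ± SEM; ED50 (mg/kg, i.p.); Kruskal-Wallis or one-way ANOVA vs control.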

Series [3] relates to Mus musculus. The series can be described thus: Antipsychotic activity in ip dosed Swiss albino mouse assessed as inhibition of 5-hydoxytryptophan-induced head twitches behavior administered 30 mins prior to 5-hydoxytryptophan challenge measured at 10 mins intervals for 30 mins after 20 mins post dose. It is filed as functional. Put shortly: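 Mice (n = 6/group) pretreated with pargyline 75 mg/kg i.p. to slow 5-HTP breakdown; test compound given i.p. 30 min later, then 5-HTP 50 mg/kg i.p. after a further 30 min. Head twitches scored at 10 min intervals for 30 min from 20 min post-5-HTP. Data as mean ± SEM total score; ED50 (mg/kg, i.p.); Kruskal-Wallis or one-way ANOVA vs control.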

On to `Cc1cccc(N2CCN(CC(=O)N(c3ccccc3)c3ccccc3)CC2)c1C`, for which the ED50 was greater than 40 mg/kg in series [1], 28.5 mg/kg in series [2] and greater than 30 mg/kg in series [3].
With `CN1CCN(C2=Nc3cc(Cl)ccc3Nc3ccccc32)CC1` [CLOZAPINE], the ED50 worked out at 8.7 mg/kg in series [2] and 2.8 mg/kg in series [3].
On to `Cc1ccc(N2CCN(CC(=O)N(c3ccccc3)c3ccccc3)CC2)cc1`, for which the 50% effective dose (ED50) in series [1] was greater than 40 mg/kg; in series [2] it was greater than 20 mg/kg; in series [3] it was 31.2 mg/kg.
In the case of `O=C(CN1CCN(c2ccccc2)CC1)N(c1ccccc1)c1ccccc1`, the median effective dose (ED50) in series [1] stood at 50 mg/kg; in series [2], 20.5 mg/kg; in series [3], 27 mg/kg.
The corresponding values for `O=C(CN1CCN(c2cccc(C(F)(F)F)c2)CC1)N(c1ccccc1)c1ccccc1` are 48 mg/kg, 21.3 mg/kg and 30 mg/kg.
The corresponding values for `COc1ccccc1N1CCN(CC(=O)N(c2ccccc2)c2ccccc2)CC1` are 50.4 mg/kg, 8.2 mg/kg and 12.7 mg/kg.
The like results for `COc1cccc(N2CCN(CC(=O)N(c3ccccc3)c3ccccc3)CC2)c1` were, in that order, 55.4 mg/kg, 10 mg/kg and 15.5 mg/kg.
Regarding `O=C(CN1CCN(c2cccc(Cl)c2)CC1)N(c1ccccc1)c1ccccc1`, the ED50 in series [1] came out at 48.4 mg/kg; in series [2], 16.5 mg/kg; in series [3] it was 18 mg/kg.
The corresponding values for `O=C(CN1CCN(c2ccc(F)cc2)CC1)N(c1ccccc1)c1ccccc1` are greater than 40 mg/kg, 13.4 mg/kg and 20 mg/kg.
The corresponding values for `O=C(CN1CCN(c2ccc(Cl)c(Cl)c2)CC1)N(c1ccccc1)c1ccccc1` are 45 mg/kg, 24 mg/kg and greater than 20 mg/kg.
As for `O=C(CN1CCN(c2ccc([N+](=O)[O-])cc2)CC1)N(c1ccccc1)c1ccccc1`, the ED50 in series [1] is greater than 40 mg/kg; in series [2], 30 mg/kg; in series [3] it was greater than 40 mg/kg.

A word on the ED50: it is the midpoint of the dose-response relation.

Values taken from ChEMBL document CHEMBL1914434, “Synthesis, computational studies and preliminary pharmacological evaluation of 2-[4-(aryl substituted) piperazin-1-yl] N, N-diphenylacetamides as potential antipsychotics” (Eur J Med Chem, 2011).
